Laboratory results as given in ChEMBL document CHEMBL1944511, “Bakuchiol derivatives as novel and potent cytotoxic agents: a report” (Eur J Med Chem, 2012).

What was measured:
MCF7 [1] = test: Growth inhibition of human MCF7 cells at 50 uM after 48 hrs by sulpharhodamine B assay; type: functional; details: MCF7, 48 h, read-out: GI
How it was run: (§1)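 This is the SRB protein-stain assay on adherent cells in RPMI-1640/MEM with 10% FCS. Each compound in DMSO (vehicle <0.2%) was applied at a single fixed concentration for 48 h. Cells were fixed with TCA and stained with SRB, and the dye was solubilised in Tris and read at 570/620 nm. Percent growth inhibition is relative to vehicle-treated controls, reported as mean ± SD of three experiments run in triplicate.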

A549 [2] = test: Growth inhibition of human A549 cells at 50 uM after 48 hrs by sulpharhodamine B assay; type: functional; details: A549, 48 h, read-out: GI; how it was run: as §1
PC-3 [3] = test: Growth inhibition of human PC3 cells at 50 uM after 48 hrs by sulpharhodamine B assay; type: functional; details: PC-3, 48 h, read-out: GI
How it was run: (§2)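 Cells grown in RPMI-1640/MEM with 10% FCS, penicillin/streptomycin, 37 °C, 5% CO2. Seeded in 96-well plates, allowed to adhere overnight, then exposed 48 h to analogs in DMSO (vehicle <0.2% in controls). TCA-fixed, stained with 0.4% SRB in 1% acetic acid, dye solubilized in 10 mM Tris base, OD 570 nm (ref 620 nm). Mean ± SD of three experiments run in triplicate.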

OVCAR-5 [4] = test: Growth inhibition of human OVCAR5 cells at 50 uM after 48 hrs by sulpharhodamine B assay; type: functional; details: OVCAR-5, 48 h, read-out: GI; how it was run: as §1
IMR-32 [5] = test: Growth inhibition of human IMR32 cells at 50 uM after 48 hrs by sulpharhodamine B assay; type: functional; details: IMR-32, 48 h, read-out: GI; how it was run: as §1
HeLa [6] = test: Growth inhibition of human HeLa cells at 50 uM after 48 hrs by sulpharhodamine B assay; type: functional; details: read-out: GI; how it was run: as §1
THP-1 [7] = test: Growth inhibition of human THP1 cells at 50 uM after 48 hrs by sulpharhodamine B assay; type: functional; details: THP-1, 48 h, read-out: GI; how it was run: as §2
MCF7 [8] = test: Growth inhibition of human MCF7 cells at 30 uM after 48 hrs by sulpharhodamine B assay; type: functional; details: MCF7, 48 h, read-out: GI; how it was run: as §1
A549 [9] = test: Growth inhibition of human A549 cells at 30 uM after 48 hrs by sulpharhodamine B assay; type: functional; details: A549, 48 h, read-out: GI; how it was run: as §1
PC-3 [10] = test: Growth inhibition of human PC3 cells at 30 uM after 48 hrs by sulpharhodamine B assay; type: functional; details: PC-3, 48 h, read-out: GI; how it was run: as §2
OVCAR-5 [11] = test: Growth inhibition of human OVCAR5 cells at 30 uM after 48 hrs by sulpharhodamine B assay; type: functional; details: OVCAR-5, 48 h, read-out: GI; how it was run: as §1
IMR-32 [12] = test: Growth inhibition of human IMR32 cells at 30 uM after 48 hrs by sulpharhodamine B assay; type: functional; details: IMR-32, 48 h, read-out: GI; how it was run: as §1
HeLa [13] = test: Growth inhibition of human HeLa cells at 30 uM after 48 hrs by sulpharhodamine B assay; type: functional; details: read-out: GI; how it was run: as §1
THP-1 [14] = test: Growth inhibition of human THP1 cells at 30 uM after 48 hrs by sulpharhodamine B assay; type: functional; details: THP-1, 48 h, read-out: GI; how it was run: as §2
HEp-2 [15] = test: Growth inhibition of human Hep2 cells at 50 uM after 48 hrs by sulpharhodamine B assay; type: functional; details: HEp-2, 48 h, read-out: GI; how it was run: as §1
HEp-2 [16] = test: Growth inhibition of human Hep2 cells at 30 uM after 48 hrs by sulpharhodamine B assay; type: functional; details: HEp-2, 48 h, read-out: GI; how it was run: as §1
T47D = test: Cytotoxicity against human T47D cells; type: functional, cell-based

SMILES: C=C[C@@](C)(/C=C/c1ccc(O)cc1)CCC=C(C)C [BAKUCHIOL]
- inhibition of growth at 50 µM (MCF7 [1]): 63%
- inhibition of growth at 50 µM (A549 [2]): 63%
- inhibition of growth at 50 µM (PC-3 [3]): 58%
- inhibition of growth at 50 µM (OVCAR-5 [4]): 66%
- inhibition of growth at 50 µM (IMR-32 [5]): 58%
- inhibition of growth at 50 µM (HeLa [6]): 55%
- inhibition of growth at 50 µM (THP-1 [7]): 74%
- inhibition of growth at 30 µM (MCF7 [8]): 33%
- inhibition of growth at 30 µM (A549 [9]): 30%
- inhibition of growth at 30 µM (PC-3 [10]): 21%
- inhibition of growth at 30 µM (OVCAR-5 [11]): 25%
- inhibition of growth at 30 µM (IMR-32 [12]): 31%
- inhibition of growth at 30 µM (HeLa [13]): 20%
- inhibition of growth at 30 µM (THP-1 [14]): 44%
- inhibition of growth at 50 µM (HEp-2 [15]): 53%
- inhibition of growth at 30 µM (HEp-2 [16]): 20%
- IC50 (T47D): 28.9 µM
